Assay results as given in ChEMBL document CHEMBL1122269, “Synthesis and biological evaluation of neutral derivatives of 5-fluoro-2'-deoxyuridine 5'-phosphate” (1983).

Columns and labels:
P388 [1] = assay: Percentage increase in life span of murine leukemia P388 resistant to 5-FU, at a dose 20 mg/kg; type: functional; conditions: Mus musculus
How it was run: (§1)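 P-388 model in male BDF₁ mice, six per group, average weight 23 g: 1×10^6 cells ip on day 0, then compound in 0.9% saline ip daily ×5 from 24 h. Mice were observed up to 60 days. % ILS = (T/C − 1) × 100, using median survival of treated mice versus saline-treated controls.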

P388 [2] = assay: Percentage increase in life span of murine leukemia P388 resistant to 5-FU, at a dose 15 mg/kg; type: functional; conditions: Mus musculus; how it was run: as §1
P388 [3] = assay: Percentage increase in life span of murine leukemia P388 resistant to 5-FU, at a dose 35 mg/kg; type: functional; conditions: Mus musculus; how it was run: as §1
P388 [4] = assay: Percentage increase in life span of murine leukemia P388 sensitive to 5-FU, at a dose 20 mg/kg; type: functional; conditions: Mus musculus; how it was run: as §1
P388 [5] = assay: Percentage increase in life span of murine leukemia P388 sensitive to 5-FU, at a dose 35 mg/kg; type: functional; conditions: Mus musculus; how it was run: as §1
P388 [6] = assay: Average percentage weight change on day 6 in murine leukemia P388 resistant to 5-FU at a dose of 15 mg/kg; type: functional, Mus musculus
How it was run: (§2)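 Male BDF₁ mice, six per group, average weight 23 g, were given 1×10^6 P-388 cells ip on day 0. Compound in 0.9% saline was dosed ip once daily for 5 consecutive days, starting 24 h after tumour transplant.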

P388 [7] = assay: Average percentage weight change on day 6 in murine leukemia P388 resistant to 5-FU at a dose of 20 mg/Kg; type: functional, Mus musculus; how it was run: as §2
P388 [8] = assay: Average percentage weight change on day 6 in murine leukemia P388 resistant to 5-FU at a dose of 35 mg/kg; type: functional, Mus musculus; how it was run: as §2
P388 [9] = assay: Average percentage weight change on day 6 in murine leukemia P388 sensitive to 5-FU at a dose of 20 mg/kg; type: functional, Mus musculus; how it was run: as §2
P388 [10] = assay: Average percentage weight change on day 6 in murine leukemia P388 sensitive to 5-FU at a dose of 35 mg/kg; type: functional, Mus musculus; how it was run: as §2
P388 [11] = assay: Median survival time (MST) of murine leukemia P388 (1*10e 6 cells) resistant to 5-FU in […] mice, dose of 35 mg/kg(ip); type: functional, Mus musculus
How it was run: (§3)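 Male BDF₁ mice, six per group, average weight 23 g, were inoculated ip with 1×10^6 P-388 cells on day 0. Compound in 0.9% saline was given ip daily for 5 days from 24 h post-implant. Mice were followed for 60 days or until death, and median survival time was recorded. Saline-treated controls numbered 20 mice.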

P388 [12] = assay: Median survival time (MST) of murine leukemia P388 (1*10e 6 cells) sensitive to 5-FU in mice, dose of 20 mg/kg(ip); type: functional, Mus musculus; how it was run: as §3
P388 [13] = assay: Median survival time (MST) of murine leukemia P388 (1*10e 6 cells) sensitive to 5-FU in mice, dose of 35 mg/kg(ip); type: functional, Mus musculus; how it was run: as §3
P388 [14] = assay: Median survival time (MST) of murine leukemia P388 (1*10e 6 cells) resistant to 5-FU in mice, dose of 15 mg/kg(ip); type: functional, Mus musculus; how it was run: as §3
P388 [15] = assay: Median survival time (MST) of murine leukemia P388 (1*10e 6 cells) resistant to 5-FU in mice, dose of 20 mg/kg (i.p.); type: functional, Mus musculus; conditions: route intraperitoneal; how it was run: as §3

O=c1[nH]cc(F)c(=O)[nH]1 [FLUOROURACIL]
ILS at 20 mg/kg (P388 [1]): 10% | ILS at 15 mg/kg (P388 [2]): 10% | ILS at 35 mg/kg (P388 [3]): -10% | ILS at 20 mg/kg (P388 [4]): 111% | ILS at 35 mg/kg (P388 [5]): -11% | Weight change (P388 [6]): -6.2% | Weight change (P388 [7]): -3.9% | Weight change (P388 [8]): -14.2% | Weight change (P388 [9]): -16.5% | Weight change (P388 [10]): -21.8% | MST (P388 [11]): 9 days | MST (P388 [12]): 19 days | MST (P388 [13]): 8 days | MST (P388 [14]): 11 days | MST (P388 [15]): 11 days
